Reference: ChEMBL document CHEMBL4028906, “Allosteric Inhibitors of SHP2 with Therapeutic Potential for Cancer Treatment” (J Med Chem, 2017)
The source made the active and inactive calls. The calls are words filed in the database; no cut-off is given here.

Key:
[1] = biological target: T1, Tyrosine-protein phosphatase non-receptor type 11 (Homo sapiens) (UniProt Q06124); assay: Inhibition of SHP2 in human SF268 cells assessed as downregulation of YAP-mediated ANKRD1 gene expression ay 10 to 20 uM after 2 hrs by qRT-PCR analysis; format: cell-based
T1 sequence (whole entry): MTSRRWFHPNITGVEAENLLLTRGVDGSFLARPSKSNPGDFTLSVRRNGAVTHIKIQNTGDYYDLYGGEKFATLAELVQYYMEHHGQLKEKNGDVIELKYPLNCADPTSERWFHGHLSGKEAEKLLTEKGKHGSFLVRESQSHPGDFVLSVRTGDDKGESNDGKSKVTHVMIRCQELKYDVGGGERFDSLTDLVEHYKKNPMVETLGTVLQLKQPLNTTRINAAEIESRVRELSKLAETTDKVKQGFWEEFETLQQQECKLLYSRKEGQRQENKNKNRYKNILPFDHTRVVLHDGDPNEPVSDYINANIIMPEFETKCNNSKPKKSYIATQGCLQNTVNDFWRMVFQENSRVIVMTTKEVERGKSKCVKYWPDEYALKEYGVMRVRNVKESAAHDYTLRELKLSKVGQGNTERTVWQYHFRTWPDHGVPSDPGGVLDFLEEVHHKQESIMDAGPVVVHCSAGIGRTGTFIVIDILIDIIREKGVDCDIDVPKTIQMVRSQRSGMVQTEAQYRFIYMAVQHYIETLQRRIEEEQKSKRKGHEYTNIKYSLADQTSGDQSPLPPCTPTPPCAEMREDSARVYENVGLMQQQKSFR
Summary of the method: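 SF268 cells exposed to DMSO, 10 μM or 20 μM inhibitor for 2 h. RNA extracted, reverse-transcribed, and CTGF, CYR61, ANKRD1 and YAP mRNA quantified by qPCR; mean±s.d., n=3.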

[2] = biological target: T1, Tyrosine-protein phosphatase non-receptor type 11 (Homo sapiens); assay: Allosteric inhibition of SHP2 in human NCI-H661 cells assessed as downregulation of phosphorylated ERK1/2 levels at 2.5 to 20 uM after 2 hrs by Western blot analysis; format: cell-based
Summary of the method: (§1)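 NCI-H661 cells in 6-well plates exposed to inhibitor 2 h at 37 °C. RIPA lysates separated by SDS-PAGE, transferred to PVDF, milk-blocked, probed overnight at 4 °C for pERK1/2, ERK1/2, pAKT and AKT. Repeated at least three times.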

[3] = biological target: T1, Tyrosine-protein phosphatase non-receptor type 11 (Homo sapiens); assay: Allosteric inhibition of SHP2 in human NCI-H661 cells assessed as downregulation of phosphorylated AKT levels at 2.5 to 20 uM after 2 hrs by Western blot analysis; format: cell-based; summary of the method: as §1
[4] = Allosteric inhibition of SHP2 E76A mutant (unknown origin) expressed in Escherichia coli BL21(DE3) using DIFMUP as substrate preincubated for 20 mins followed by substrate addition measured after 20 mins by phosphatase assay; design: species or system Homo sapiens
Summary of the method: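 His-tagged SHP2 constructs expressed in E. coli BL21(DE3) (0.5 mM IPTG, 5 h, 30 °C) and Ni-column purified. 1.5 nM enzyme preincubated 20 min at room temperature with compound in 0.1 M sodium acetate pH 5.0. DIFMUP then added, 20 min further, fluorescence at 358/455 nm. Eight 3-fold dilutions, duplicate wells, IC50 from at least three independent experiments.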

[5] = AUC in nu/nu nude mouse at 10 mg/kg, po measured up to 24 hrs postdose by LC/MS/MS analysis; format: ADME, organism-based; design: dose 10 mg/kg, time < 24 hr, route oral; details: in vivo
Summary of the method: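 Female nu/nu nude mice dosed IV via tail vein at 5 mg/kg or orally at 10 mg/kg. Blood sampled at 0.083, 0.25, 0.5, 1, 2, 4, 8 and 24 h post-dose (orbital sinus, terminal cardiac puncture; EDTA-2K). Plasma separated at 4 °C, precipitated with acetonitrile containing internal standard, quantified by LC/MS/MS.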

[6] = Inhibition of SHP2 N58S mutant (unknown origin); design: species or system Homo sapiens
[7] = organism: Homo sapiens; assay: Selectivity ratio of IC50 for LMW-PTP (unknown origin) expressed in Escherichia coli BL21(DE3) to IC50 for SHP2 E76A mutant (unknown origin) expressed in Escherichia coli BL21(DE3)
Summary of the method: (§2)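 Ratio of IC50 values from one DIFMUP fluorescence assay (Ex/Em 358/455), room temperature, 0.1 M sodium acetate pH 5.0. His-tagged SHP2 E76A (1.5 nM) or counter-phosphatase purified from E. coli, preincubated 20 min with compound (eight 3-fold dilutions), then DIFMUP added for 20 min. DIFMUP was at Km for each counter-phosphatase. Duplicates; IC50 from at least three independent experiments.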

[8] = organism: Homo sapiens; assay: Selectivity ratio of IC50 for TC-PTP (unknown origin) expressed in Escherichia coli BL21(DE3) to IC50 for SHP2 E76A mutant (unknown origin) expressed in Escherichia coli BL21(DE3); summary of the method: as §2
[9] = organism: Homo sapiens; assay: Selectivity ratio of IC50 for PTP1B (unknown origin) expressed in Escherichia coli BL21(DE3) to IC50 for SHP2 E76A mutant (unknown origin) expressed in Escherichia coli BL21(DE3); summary of the method: as §2
[10] = biological target: Tyrosine-protein phosphatase non-receptor type 1 (Homo sapiens, UniProt P18031); assay: Inhibition of PTP1B (unknown origin) expressed in Escherichia coli BL21(DE3) using DIFMUP as substrate preincubated for 20 mins followed by substrate addition measured after 20 mins by phosphatase assay
Chain of Tyrosine-protein phosphatase non-receptor type 1 (P18031 whole entry): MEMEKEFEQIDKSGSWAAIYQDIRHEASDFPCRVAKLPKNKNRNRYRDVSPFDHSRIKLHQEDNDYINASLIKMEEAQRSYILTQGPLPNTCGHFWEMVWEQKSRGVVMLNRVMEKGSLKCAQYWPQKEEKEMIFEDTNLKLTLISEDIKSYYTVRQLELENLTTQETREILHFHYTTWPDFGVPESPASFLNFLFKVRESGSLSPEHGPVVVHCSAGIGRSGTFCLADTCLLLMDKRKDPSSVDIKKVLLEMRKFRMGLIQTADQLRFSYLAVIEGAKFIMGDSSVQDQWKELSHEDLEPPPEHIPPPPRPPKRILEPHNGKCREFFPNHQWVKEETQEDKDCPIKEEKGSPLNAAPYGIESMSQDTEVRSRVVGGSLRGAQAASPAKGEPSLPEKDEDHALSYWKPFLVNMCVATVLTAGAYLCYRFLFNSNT
Summary of the method: (§3)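 Phosphatases purified from E. coli and run as for SHP2 E76A: 20 min room-temperature preincubation with compound in 0.1 M sodium acetate pH 5.0, then DIFMUP at each enzyme's Km, 20 min, fluorescence 358/455 nm. Eight 3-fold dilutions in duplicate; IC50 from at least three independent experiments.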

[11] = organism: Homo sapiens; assay: Selectivity ratio of IC50 for VHR (unknown origin) expressed in Escherichia coli BL21(DE3) to IC50 for SHP2 E76A mutant (unknown origin) expressed in Escherichia coli BL21(DE3); summary of the method: as §2
[12] = test system: MV4-11; assay: Antitumor activity against human MV4-11 cells xenografted in BALB/c mouse assessed as tumor growth inhibition at 10 mg/kg administered qd via oral gavage measured twice weekly relative to control; format: functional; details: MV4-11, po, read-out: TGI
Summary of the method: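 Female BALB/c nude mice given subcutaneous MV4;11 cells (5×10^6, in 50% phenol red-free matrigel in PBS). Once tumours reached about 230 mm³, mice were randomised to vehicle or oral gavage once daily (10 ml/kg). Tumour volume was measured by caliper in two dimensions twice a week, along with body weight. Data given as mean±sem, with significance assessed on day 14.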

[13] = test system: K562; assay: Antiproliferative activity against human K562 cells at 3 to 6 uM after 2 days by CellTiter-Glo assay; format: functional, cell-based
Summary of the method: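 3000 cells/well in 96-well plates, grown overnight, then inhibitor at indicated concentrations for 2 days (48 h). Viability by CellTiter-Glo; mean±s.d., n=3.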

[14] = biological target: T1, Tyrosine-protein phosphatase non-receptor type 11 (Homo sapiens); assay: Allosteric inhibition of SHP2 in human A549 cells harboring KRAS mutant assessed downregulation on ERK1/2 phosphorylation at 5 and 10 uM after 2 hrs by Western blot analysis; format: cell-based
[15] = biological target: Low molecular weight phosphotyrosine protein phosphatase (Homo sapiens, UniProt P24666); assay: Inhibition of LMW-PTP (unknown origin) expressed in Escherichia coli BL21(DE3) using DIFMUP as substrate preincubated for 20 mins followed by substrate addition measured after 20 mins by phosphatase assay; summary of the method: as §3
Chain of Low molecular weight phosphotyrosine protein phosphatase (P24666 whole entry): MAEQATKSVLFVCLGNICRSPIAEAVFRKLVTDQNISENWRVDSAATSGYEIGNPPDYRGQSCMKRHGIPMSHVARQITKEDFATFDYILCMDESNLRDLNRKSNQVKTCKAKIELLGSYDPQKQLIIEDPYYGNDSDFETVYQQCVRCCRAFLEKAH

CC1(N)CCN(c2nc(-c3ccc4cc(Br)ccc4c3)cs2)CC1
inhibition [1]: Active | inhibition [2]: Active | inhibition [3]: Active | IC50 [4]: 0.71 µM | AUC at 24 h [5]: 9.86 µM·h | IC50 [6]: 1.2 µM | Ratio IC50 [7]: > 30 | Ratio IC50 [8]: > 30 | Ratio IC50 [9]: > 30 | IC50 [10]: 31.2 µM | Ratio IC50 [11]: > 30 | inhibition in vivo at 10 mg/kg [12]: 44.6% | Activity [13]: Active | inhibition [14]: inactive | IC50 [15]: > 100 µM
